Most compounds without a hit are left out; they make up all but 2% or so of the library.
Bfl-1 A1 inh: caspase 3/7 activation in MEF A1-2A-BIM cells, primary screen, A1 inhibitor project, cell-based, luminescence, HTS; AID 2462, 2010; hit rate 0.066% among 330,000; caspase activation, % (no concentration beside the values); Caspase-Glo 3/7 luminescence, 3 h; percent of clofoctol response, vehicle zero;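 active means over half of replicate activation scores above 10%, or exactly half above 10 with the replicate mean above 10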
MC4R antag cAMP: MC4R antagonists of cAMP signaling, primary screen, cell-based, TR-FRET, antagonist arm of biased-ligand search | AID 540295, 2011 | Melanocortin receptor 4 (Homo sapiens), P32245 | hit rate 0.48% among 360,000 | inhibition, % at 6.5 µM | MC4R-expressing cells, MTII-stimulated cAMP, LANCE TR-FRET;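 active means inhibition above its plate's cutoff, the mean of tested wells on that plate plus 3 SD, cut at about 29% in these data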;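 further: 0% = Melanotan II alone and 100% = Melanotan II plus saturating MCL0020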
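Material – human MC4R-expressing U2OS cells · Repeats – no replicates · Detection – TR-FRET with Eu-cAMP and labeled anti-cAMP, 671 nm · Times – compound 30 min, challenge 1 h, detection 1 h · Compound – single nominal compound dose of 6.5 µM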
MC4R ag barr: MC4R agonists recruiting beta-arrestin, primary screen, cell-based, luminescence, agonist arm of biased-ligand search; Melanocortin receptor 4 (Homo sapiens), P32245; U2OS MC4R beta-arrestin complementation; percent of melanotan II response, DMSO zero; activation, % at 8.9 µM; hit rate 0.98% among 360,000;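 active means activation above a per-plate cutoff, the mean activation of sample wells on that plate plus 3 SD, cut at about 8% in these data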
UPR XBP1 act: activators of adaptive XBP1 UPR arm, primary screen, cell-based, CHO-XBP1 luciferase reporter, luminescence, uHTS. IRE1-XBP1 UPR activation; percent of tunicamycin response, DMSO as zero. activation, % at 20 µM. AID 463104, 2010. hit rate 0.33% among 330,000;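 active means versus positive control, 20 µM dose yields 30% or more activation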;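 further: 100% = tunicamycin at 10 µg/mL and 0% = DMSO only wells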
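Test system: CHO-XBP1 luciferase reporter cells | Buffer or medium: Serum-containing F12 medium, 10% FBS | Schedule: 6 h compound exposure at 37 °C, 5% CO2 | Detection: Steady-Glo luciferase glow luminescence, 10 min after reagent addition | Read-out basis: Activation, % of tunicamycin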
CHOP UPR activ: activators of apoptotic CHOP UPR arm, primary screen, cell-based, CHO-CHOP luciferase reporter, luminescence, uHTS | UPR activation; percent of tunicamycin response over DMSO baseline | activation, % at 10 µM | hit rate 0.34% among 330,000 | AID 449763, 2010;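 active means at 10 µM dose, activation of 40% or more, normalized to positive control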;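 further: 100% = tunicamycin at 10 µg/mL and 0% = DMSO alone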
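System: CHO-CHOP luciferase reporter cell line; amount: 500 cells/well; buffer or medium: F12 medium containing 10% fetal bovine serum; incubation: 6 h compound exposure at 37 °C after overnight seeding; measured by: luciferase luminescence after 10 min with Steady-Glo reagent; evaluation: % reporter activation, DMSO baseline versus tunicamycin full activation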
MC4R barr conf: MC4R beta-arrestin agonists, retest, confirmation, cell-based, luminescence, U2OS | shares compounds with MC4R ag barr | activation, % at 8.9 µM | U2OS MC4R beta-arrestin recruitment; scaled DMSO 0%, Melanotan II 100% | AID 602192, 2012 | hit rate 31% among 2,400;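 active means mean activation across replicates above the hit cutoff set in the earlier primary screen, cut at about 8% in these data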
MOR-DOR barr ag: agonists of MOR-DOR heterodimerization, counter-screen for MC4R biased agonist project, cell-based, luminescence | activation, % at 9.2 µM | hit rate 5.8% among 2,400 | shares compounds with MC4R ag barr | U2OS PathHunter beta-arrestin, beta-gal luminescence; percent of deltorphin B response, DMSO zero;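 active means mean activation across replicates exceeds the hit threshold derived in the earlier primary screen, cut at about 18% in these data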;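 further: 100% = deltorphin B at 0.9 µM final and 0% = DMSO alone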
Target sequence (P35372 whole entry, looked up): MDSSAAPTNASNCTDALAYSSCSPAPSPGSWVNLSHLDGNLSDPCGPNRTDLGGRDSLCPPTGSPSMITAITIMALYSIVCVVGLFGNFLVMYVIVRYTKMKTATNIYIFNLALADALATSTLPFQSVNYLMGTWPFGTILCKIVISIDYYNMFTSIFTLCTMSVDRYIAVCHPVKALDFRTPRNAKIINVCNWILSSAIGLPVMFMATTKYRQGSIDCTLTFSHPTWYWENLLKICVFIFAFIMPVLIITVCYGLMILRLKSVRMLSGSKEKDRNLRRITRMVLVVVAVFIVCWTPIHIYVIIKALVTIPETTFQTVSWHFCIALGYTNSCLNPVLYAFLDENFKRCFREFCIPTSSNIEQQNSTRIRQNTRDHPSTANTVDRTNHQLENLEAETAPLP
Target sequence (P41143 whole entry, looked up): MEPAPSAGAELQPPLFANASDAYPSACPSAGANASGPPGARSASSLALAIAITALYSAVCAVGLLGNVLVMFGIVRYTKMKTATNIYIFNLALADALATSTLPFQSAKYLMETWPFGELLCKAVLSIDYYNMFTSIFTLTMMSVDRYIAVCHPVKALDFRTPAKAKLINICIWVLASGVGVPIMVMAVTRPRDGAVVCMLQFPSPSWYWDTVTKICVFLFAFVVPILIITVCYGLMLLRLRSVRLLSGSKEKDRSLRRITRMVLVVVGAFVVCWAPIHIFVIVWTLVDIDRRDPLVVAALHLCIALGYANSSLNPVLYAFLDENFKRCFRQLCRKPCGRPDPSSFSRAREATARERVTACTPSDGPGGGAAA
* = called active by the depositor; nt = no result given.

SMILES	Bfl-1 A1 inh	MC4R antag cAMP	MC4R ag barr	UPR XBP1 act	CHOP UPR activ	MC4R barr conf	MOR-DOR barr ag
O=C(Nc1cccc(Cl)c1)N1CCN(C/C=C/c2ccccc2)CC1	-1	5	9.6*	-4	-1	6	7
COc1cccc(-c2cnc(C(O)c3ccc(Cl)cc3C)[nH]2)c1 (centres undefined)	nt	0	2	nt	nt	nt	nt
C/C(=C\c1ccco1)C1C(C#N)=C(N)Oc2n[nH]c(-c3ccc(C)cc3)c21 (centres undefined)	0	10	16*	3	0	23*	11
CC(=O)c1nn(-c2cccc(Br)c2)cc1C(=O)c1ccc(C)cc1	0	1	35*	-2	-1	6	6
NC(=O)c1cccc(-c2ccnc3c2CC(C(=O)NCc2ccccc2)O3)c1 (centres undefined)	nt	-10	0	nt	nt	nt	nt
Nc1ccc(O)cc1C(=O)OCC(=O)c1ccc(C2CCCCC2)cc1	0	7	21*	nt	nt	12*	14
C=CCn1c(SCC(=O)c2ccc(OC)cc2)nnc1-c1cc2cccc(OC)c2o1	-1	-5	53*	0	-1	12*	16
CCCNC(=O)C1(C)CCCN(Cc2ccc(C(F)(F)F)cc2)C1 (centres undefined)	nt	2	0	nt	nt	nt	nt
CCNc1nc(NCC)n2c(SCC(=O)Nc3cccc(Cl)c3)nnc2n1	0	7	0	0	-1	nt	nt
O=C(COc1ccc2ccccc2c1Br)Nc1ncn[nH]1	-1	12	13*	1	2	1	2
C=CCN1C(=O)C2(NNc3ccccc3O2)c2ccccc21 (centres undefined)	-1	2	9.8*	0	1	10*	5
Cc1ccc(NC(=O)c2cc(-c3ccc(C)c(C)c3O)n[nH]2)cc1C	-1	3	2	-5	-2	nt	nt
CC(C)=CCC/C(C)=C/CNC(=O)C[C@H]1C[C@H](C(=O)N(C(C)C)C(C)C)[C@@]2(C)c3[nH]c4ccc(Cl)cc4c3CCN2C1=O	nt	6	0	11	5	nt	nt
CCNC(=O)C1CCCN(C(=O)c2cccc(OC(F)(F)F)c2)CC1 (centres undefined)	nt	8	-2	nt	nt	nt	nt
CCN(CC)C(=O)C1=C(C)N(Cc2ccccc2)C(=O)C(CC(=O)NCc2ccco2)C1 (centres undefined)	nt	7	2	nt	nt	nt	nt
COCCCNC(=O)c1c(N)n(/N=C/c2cccs2)c2nc3ccccc3nc12	1	4	3	12	5	nt	nt
O=S(=O)(Nc1ccc(-n2cccc2)cc1)c1ccc(Cl)c(Cl)c1	0	-4	6	-1	1	nt	nt
CCCNC(=O)C1(C)CCN(Cc2ccc(C)c3ccccc23)C1 (centres undefined)	nt	9	-2	nt	nt	nt	nt
c1ccc(NN=C2c3ccccc3-c3ccccc32)cc1	nt	4	0	nt	nt	nt	nt
O=C(NCc1csc2ccccc12)Nc1cc(Cl)cc(Cl)c1	0	14	16*	1	1	-1	4
COc1ccc(C(=O)Nc2ccc(O)c3c(=O)cc(-c4cccc(Cl)c4)oc23)cc1	0	3	2	0	4	nt	nt
Cc1nn(Cc2ccc(F)cc2)c2sc(C(=O)Nc3nccs3)cc12	-1	3	13*	-1	1	2	5
O=C(COC(=O)c1ccc2c(c1)OCO2)Nc1ncc(Cl)cc1Cl	0	9	-2	-2	-3	nt	nt
COc1ccc(-c2cnc3c(NC=O)cc(-c4ccccc4)cn23)cc1OC	nt	-35	27*	nt	nt	8	5
O=C(CSc1nnc(CNC(=O)c2cccs2)o1)Nc1ccccc1	0	-7	1	-1	-1	nt	nt

Screening results as filed in PubChem.
